# High-throughput results deposited in PubChem by Broad Institute.
# E-selectin induc – E-selectin induction in HUVECs, primary screen, imaging, HUVEC, immunofluorescence imaging, single point; P16581; normalized: neutral wells 0, TNF-alpha wells 100; activation, % at 7.58 µM; 0.37% of 260,000 active; AID 686992, 2013;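 active = mean E-selectin-positive cell signal at least 10% of the positive control, reached in at least 60% of replicates, without over 20% cell loss; inconclusive = no rule given, readout overlaps actives, possibly toxicity-flagged; inactive = the rest, including those meeting only one limit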
#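 material = human umbilical vein endothelial cells (HUVEC), E-selectin induction | quantity = 3,000 cells/well | medium = EGM-2 growth medium on 0.1% gelatin-coated wells | technique = immunofluorescence imaging | read-out basis = % PE-positive cells | control set = TNF-alpha positive control, DMSO neutral control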
# FGF22 binding-1 – binders of human FGF22 protein, primary screen, FGF22 synaptogenesis inhibitor project, biophysical, thermal shift, single point | Fibroblast growth factor 22 (Homo sapiens), Q9HCT0 | recombinant FGF22 thermal shift, SYPRO orange fluorescence; percent of sucrose octasulfate shift, DMSO zero | activity (Tm shift, normalised), % at 9.99 µM | 1.5% of 340,000 active;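 active = mean Tm shift, scaled 0 neutral to 100 positive control, at about 1.3% or above, every replicate too, limit read from the data; inconclusive = no clear call, values can overlap the other calls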
# Target sequence (Q9HCT0 whole entry, looked up): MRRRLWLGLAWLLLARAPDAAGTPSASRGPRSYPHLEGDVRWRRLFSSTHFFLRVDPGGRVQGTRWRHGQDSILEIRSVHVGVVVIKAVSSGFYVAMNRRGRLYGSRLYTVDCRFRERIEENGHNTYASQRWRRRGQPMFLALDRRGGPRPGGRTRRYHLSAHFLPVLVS
# ERAP1 HTS inh – human ERAP1 aminopeptidase inhibitors, primary screen, biochemical, single point, plate reader; inhibition, % at 10.7 µM; Endoplasmic reticulum aminopeptidase 1 (Homo sapiens), Q9NZ08; AID 652197, 2013; recombinant ERAP1, Leu-AMC fluorescence, 60 min; 0.15% of 340,000 active;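 active = mean replicate inhibition of at least 30%, or all replicates individually reaching that 30% level; inactive = mean below 30% and not every replicate reaching it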;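 also: 0% = neutral control wells and 100% = L-leucinethiol positive control wells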
# CFTR F508del cor – F508del CFTR correction, initial screen, CFBE line, single point; CFBE cells, YFP halide quenching; stimulated with forskolin plus potentiator P3; % fluorescence drop versus neutral controls; activity (quench increase), % at 7.58 µM; 0.36% of 350,000 active; AID 720511, 2013;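 active = mean added fluorescence quench of at least 8% versus neutral control, with both replicates also reaching 8%; inconclusive = only one of the mean or replicate conditions met; inactive = mean below 8% and not both replicates reaching 8%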;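 also: cells transiently co-express mutant CFTR-F508del with the halide-sensitive YFP; corrector assay measuring rescue of mutant channel to the surface after 24 h compound exposure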
# DENV2 CPE – inhibitors of DENV2 cytopathic effect, primary screen, cell-based, plate reader, single concentration; DENV2-infected cells, cytopathic effect rescue; CPE inhibition, % at 9.99 µM; 1.7% of 350,000 active; in the data active = CPE inhibition above about 20%, passing the limit was not always enough; inconclusive = no clear call, values can overlap the other calls; tested in BHK-21 cells;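 also: 0% = median of neutral control wells and 100% = median of positive control wells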
# FGF22 binding-2 – binders of human FGF22 protein, dose response, FGF22 synaptogenesis inhibitor project, biophysical, thermal shift, cherry-pick retest; recombinant FGF22 thermal shift, SYPRO orange fluorescence; 2% of 1,000 active; thermal shift activity, °C (ΔTm) at 38 µM; shares compounds with FGF22 binding-1; AID 720646, 2013;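 active = fitted rise in melting shift crosses a set limit at or below the top valid dose tested; inconclusive = flat fit at mid-level activity, or a poor quality fit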
# TSA no protein – compound-only thermal shift signal without protein, dose response, artefact control for FGF22 binder project, biochemical, cherry-picked samples, RT-PCR instrument. AC50, µM (highest dose often 38 µM). shares compounds with FGF22 binding-1. AID 743019, 2013. compound-only SYPRO orange thermal shift counter-screen, no protein. 2% of 1,000 active;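 active = rising signal whose fitted curve reaches the 0.54 level within the top valid dose, showing a melting point, actives reach about 13 µM in these data; inactive = the rest, including activity in the opposite direction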; also: value is where the raw curve crosses a fixed level and not half-maximal
# Active calls of the source: *; i = inactive; ? = inconclusive; . = no result given; [ ] = remark or other dose. Only some compounds are listed: those with a hit (about 3.7% of all), similar ones and a draw of the others.
SMILES,E-selectin induc,FGF22 binding-1,ERAP1 HTS inh,CFTR F508del cor,DENV2 CPE,FGF22 binding-2,TSA no protein
COc1ccc(Cl)cc1NC(=O)CN(C)CC(=O)Nc1ccc(Br)cc1,3,0,-3,4,3,.,.
Cc1[nH]c2ccccc2c1C(=O)C(=O)NCCOc1ccccc1,.,17*,-3,2,1,0.084,i
C[C@@H]1CN([C@@H](C)CO)C(=O)c2cc(NC(=O)Nc3ccc(F)cc3)ccc2O[C@@H](C)CCCCO[C@@H]1CN(C)C(=O)CCCN(C)C,0,.,7,0,?,.,.
COc1ccc(NC(=O)c2[nH]ncc2[N+](=O)[O-])cc1,2,1.4*,2,-1,9,-0.16,i
C=CCOC(=O)C1C(=O)CC(C)(O)C(C(=O)OCC=C)C1c1ccc(N(C)C)cc1 (stereo unspecified),.,0,0,0,-3,.,.
CC(=O)N[C@@H]1CC[C@@H](CCNC(=O)C2CC2)O[C@@H]1CO,0,0,-4,0,15,.,.
COC(=O)[C@]1(Cc2ccccc2)N[C@H](CN(C)S(=O)(=O)c2ccc(C)cc2)[C@@H]2C(=O)N(Cc3ccccc3)C(=O)[C@@H]21,.,1.4*,-1,1,24*,-0.13,i
CC(=O)Nc1ccc(/C(C)=N/Nc2nc(Nc3ccccc3)nc(N3CCOCC3)n2)cc1,.,1.6*,-2,-6,.,0.029,i
O=C(C[C@H]1CC[C@@H](NC(=O)c2ccncc2)[C@H](CO)O1)Nc1ccc(-c2ccccc2)cc1,0,.,-5,-1,-4,.,.
O=C(N[C@H]1CC[C@@H](CCNC(=O)C2CC2)O[C@@H]1CO)c1ccncc1,1,0,0,-2,-1,.,.
CO[C@H]1CC[C@H]2CCN(C)C(=O)[C@@H](C)[C@H](OC)CN(C)C(=O)c3cc(C#N)ccc3OC[C@H]1O2,0,0,1,0,-8,.,.
COc1ccc([C@H]2CC(=O)C=C(c3ccc(Cl)cc3C)C2)cc1,0,0,-4,0,-8,.,.
CNC(=O)C[C@@H]1CC[C@@H]2[C@@H](COc3ccc(NS(=O)(=O)c4ccccc4C)cc3C(=O)N2C)O1,0,20*,-1,2,?,-0.018[42 µM],i
C[C@H](CO)N1C[C@H](C)[C@@H](CN(C)Cc2ccccc2)Oc2c(NC(=O)Nc3ccccc3)cccc2C1=O,-4,0,0,5,?,.,.
CS(=O)(=O)N1CCCCN2[C@H](CO)[C@H](c3ccc(C#Cc4ccccn4)cc3)[C@@H]2C1,1,1.5*,0,0,33*,0.16[42 µM],i
CN1CCN(C(=O)C[C@H]2C=C[C@@H](NC(=O)c3ccc4c(c3)OCO4)[C@H](CO)O2)CC1,0,1.2*,-1,0,-5,0.14[42 µM],i
O=C1C2C(C(=O)N1CCc1ccccc1)C1C=CC2C12CC2 (stereo unspecified),.,2.5*,-3,-2,-2,0.13,i
Cc1noc(C)c1NC(=O)Nc1cccc2c1O[C@@H](CN(C)C(=O)Nc1cccc3ccccc13)[C@@H](C)CN([C@@H](C)CO)C2=O,0,0,-1,-1,-1,.,.
COc1ccc(S(=O)(=O)Nc2cccc3c2O[C@H](CN(C)S(=O)(=O)c2ccc(F)cc2)[C@H](C)CN([C@@H](C)CO)C3=O)cc1,-1,0,1,4,-1,.,.
O=C(CN(Cc1ccccc1)S(=O)(=O)c1ccccc1)N/N=C/c1ccccc1C(=O)O,2,2.3*,-5,-1,-5,-0.1,i
CC(=O)N1[C@H](CO)[C@H](c2ccccc2)[C@H]1CN(C(=O)c1cccc(F)c1)C(C)C,0,1.7*,3,2,-7,0.12,i
Oc1ccc(-c2cnc3ccccc3n2)cc1,0,25*,6,1,4,0.009,i
C/C=C/c1cnc2c(c1)C(=O)N([C@@H](C)CO)C[C@@H](C)[C@@H](CN(C)C(=O)NC1CCCC1)O2,0,0,0,3,12,.,.
COc1ccc(C(=O)Nc2ccccc2N2CCOCC2)cc1S(=O)(=O)N1CCOCC1,.,21*,-4,5,-1,0.026,i
CCN1C(=O)C(CC(=O)Nc2ccc(OC)cc2)N(Cc2ccc3c(c2)OCO3)C1=S (stereo unspecified),-3,2.0*,0,.,5,0.007,i
SMILES,E-selectin induc,FGF22 binding-1,ERAP1 HTS inh,CFTR F508del cor,DENV2 CPE,FGF22 binding-2,TSA no protein
CC(C)C[C@@H](CN(N=O)[C@@H](Cc1ccccc1)CN(C)N=O)N(CCc1ccccc1)N=O,0,0,.,0,-8,.,.
COc1ccc(C(=O)OCC(=O)N2CCC(C)CC2)cc1S(=O)(=O)N1CCOCC1,0,0,-3,-1,1,.,.
COCC(=O)N1C[C@@H](C)[C@H](OC)CN(C)C(=O)c2ccc(NC(=O)NC(C)C)cc2OC[C@@H]1C,0,2.2*,0,2,-3,0.032[42 µM],i
COc1ccc(S(=O)(=O)Nc2ccc3c(c2)CC(=O)N([C@@H](C)CO)C[C@@H](C)[C@H](CN(C)S(C)(=O)=O)O3)cc1,-34,0,1,-3,-1,.,.
CS(=O)(=O)NCCOc1ccc(S(=O)(=O)NCCOc2ccccc2)cc1,.,0,-2,0,?,.,.
COCC(=O)N1C[C@@H]2[C@H](c3ccccc31)[C@H](CO)N2C(=O)c1ccccc1F,0,1.7*,1,-2,-1,-0.17[42 µM],i
COc1cccc(C(=O)Nc2cccc(NC(=O)c3cccs3)c2)c1,.,1.9*,-6,-3,2,-0.032,i
O=C(C[C@@H]1CC[C@H]2[C@@H](COC[C@@H](O)CN2C(=O)c2ccc(F)cc2)O1)NCc1cccc(F)c1,0,1.5*,0,1,-6,0.035,i
CC(C)C#Cc1cnc2c(c1)C(=O)N([C@@H](C)CO)C[C@H](C)[C@@H](CN(C)C(=O)c1cnccn1)O2,0,1.5*,-6,-1,-3,0.039[42 µM],i
